CaV13 FRET inh = Disruptors of the CACNA1D IQ motif to Ca2+-dependent inactivation inhibitor domain association, primary screening, Förster resonance energy transfer in intact living …. inhibition, % at 12.3 µM. 340,000 tested, 0.098% active. AID 743397. HEK cells, CFP/YFP FRET ICDI-IQ, plate reader, 10 min; percent FRET-ratio fall versus neutral wells;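 active = mean replicate inhibition of at least 30% and at least 1% of replicates passing that level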
T cell modulator = T cell immune modulation candidate. 2C CD8+ T cell-vesicle binding, flow cytometry; stronger effect = lower value. response (vesicle binding), % at 7 µM. 330,000 tested, 0.068% active;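 active = response, share of CD8 T cells binding vesicles, and their 90th percentile fluorescence all below set limits, cut at about 80% in these data, passing the limit was not always enough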;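 also: values below 100% mean blocked vesicle binding to the CD8+ T cells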
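Assay system: 2C TCR transgenic mouse naive CD8+ T cells, MACS-purified | Read-out: CD8+ gate FL2 mean fluorescence as % of same-row positive control | Signal: High-throughput flow cytometry with anti-B7-1 and anti-CD8 staining | Timing: Binding step 1.5 h, 37 °C, antibody labelling 20 min, ice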
aDG glyco act = alpha-DG glycosylation activation. Pro5-aDG cells, alpha-DG glycosylation AlphaScreen (IIH6); 0% Pro5, 100% B10-LARGE cell signal. activation, % at 10 µM. 360,000 tested, 0.22% active. AID 624168;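 active = activation of at least 8% versus controls, or a plate z-score of at least 8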;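 also: Pro5 are CHO cells carrying HIG-tagged alpha-DG that lacks glycosylation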
proCasp3 act = activators of human procaspase-3 | P42574 | recombinant procaspase-3 D3A, Ac-DEVD-pNA absorbance 405 nm | activation, % at 8.5 µM | 330,000 tested, 0.11% active;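 active = activation above the mean of all tested compounds plus 3 SD, cut at about 21% in these data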
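assay system = Procaspase-3 D3A mutant | signal = absorbance at 405 nm, 0 and 120 min | times = 1 h preincubation plus 2 h reaction at 25 °C | repeats = single replicate | read-out = % activation between DMSO and enzyme-spiked controls | medium = Zinc-free HEPES saline buffer with Triton X-100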
GRK2 aptamer HTS = human GRK2 inhibition via aptamer displacement | inhibition of aptamer binding, % at 10 µM | bead flow cytometry, FAM-aptamer displacement from GRK2 | P25098 | 330,000 tested, 0.59% active;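 active = inhibition of aptamer binding above 40%, roughly 3 SD of noise, on plates passing a quality check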;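 also: median bead fluorescence of bound FAM aptamer so fluorescent compounds give negative values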
Target sequence (P25098 whole entry, looked up): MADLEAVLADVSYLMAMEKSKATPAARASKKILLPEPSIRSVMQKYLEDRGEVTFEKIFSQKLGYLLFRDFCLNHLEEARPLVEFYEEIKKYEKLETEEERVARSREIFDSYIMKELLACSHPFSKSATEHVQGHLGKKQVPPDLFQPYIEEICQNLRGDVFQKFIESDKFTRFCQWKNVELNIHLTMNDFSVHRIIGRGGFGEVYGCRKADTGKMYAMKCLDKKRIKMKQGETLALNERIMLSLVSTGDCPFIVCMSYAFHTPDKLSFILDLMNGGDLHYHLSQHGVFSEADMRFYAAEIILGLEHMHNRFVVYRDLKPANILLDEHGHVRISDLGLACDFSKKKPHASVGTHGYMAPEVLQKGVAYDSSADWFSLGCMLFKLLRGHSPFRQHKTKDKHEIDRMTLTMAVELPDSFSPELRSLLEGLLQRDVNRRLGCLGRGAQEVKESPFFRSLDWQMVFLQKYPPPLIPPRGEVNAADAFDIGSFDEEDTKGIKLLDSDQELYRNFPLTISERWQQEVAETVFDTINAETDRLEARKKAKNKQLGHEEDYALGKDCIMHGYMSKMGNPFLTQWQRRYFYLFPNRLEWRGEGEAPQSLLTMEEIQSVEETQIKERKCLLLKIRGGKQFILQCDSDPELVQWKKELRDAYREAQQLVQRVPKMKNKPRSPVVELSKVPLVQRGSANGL
proCasp7 act = counter-screen for procaspase-3 activators: activators of human procaspase-7 | 330,000 tested, 0.093% active | recombinant procaspase-7, Ac-DEVD-pNA absorbance 405 nm; D23A/D198A/D206A triple mutant, cannot self-cleave; scale: DMSO 0, 5 µM enzyme 100 | P55210 | activation, % at 8.5 µM;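 active = percent activation above the screen-wide mean plus 3 SD, cut at about 25% in these data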
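buffer or medium = Zinc-free HEPES/NaCl buffer, pH 7.4 | material = Procaspase-7 triple mutant (PC-7 D3A) | input = 2 µM procaspase-7 mutant as dispensed | signal = Epi-absorbance of released pNA at 405 nm, two timepoints | timing = 1 h preincubation, 2 h reaction | replicates = singlicate compound testing | evaluation = % activation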
Numbers stand for hits; 0 = inactive; - = no result shown; + = active, no number; ! = repeats disagree. Sampled rows, rich in hits. Any-hit rate of the full collection: about 1.1%.

SMILES | CaV13 FRET inh | T cell modulator | aDG glyco act | proCasp3 act | GRK2 aptamer HTS | proCasp7 act
C[C@H](CO)N1C[C@H](C)[C@H](CN(C)C(=O)C2CCCCC2)OCc2cnnn2CCCC1=O | 0 | - | - | - | - | -
COc1ccc(-c2c(O)c(C#N)c(-c3ccccc3)n(-c3ccc(OC)cc3)c2=O)cc1 | 0 | 0 | 0 | 0 | 97 | 0
O=C(Nc1ccc(S(=O)(=O)NC2=NCCCCC2)cc1)c1cccs1 | 0 | 0 | 0 | 0 | 0 | 0
Clc1ccc(SCc2csc(N3CCOCC3)n2)cc1 | 0 | 0 | 0 | 0 | 0 | 0
N#CC(C#N)=C1C=CC=CN1/C(=C\c1ccccc1)C(=O)c1cccs1 | 62.8 | 0 | 0 | 0 | 0 | 0
CCCOc1c(Br)cc(C2C3=C(CCCC3=O)N(C)C3=C2C(=O)CCC3)cc1OC | + | 0 | 0 | 0 | 0 | 0
COCCNC(=O)c1cccc(S(=O)(=O)N2CC3(C)CC2CC(C)(C)C3)c1 (stereo not drawn) | 0 | 0 | 0 | 0 | 0 | 0
Cc1ccccc1C(=O)OC(C)C(=O)NCc1ccc2c(c1)OCO2 (stereo not drawn) | 0 | 0 | 0 | 0 | 0 | 0
CC1ON=C(c2ccccn2)N(Cc2ccc(S(C)(=O)=O)cc2)C1=O (stereo not drawn) | 0 | - | 0 | - | - | -
CCOC(=O)C1=CN(CC2CCCO2)C=C(C(=O)OCC)C1c1ccccc1C(F)(F)F (stereo not drawn) | 76 | 0 | 0 | 0 | 0 | 0
Cc1c(C(=O)NCc2cccc([N+](=O)[O-])c2)sc(=O)n1Cc1cccc(F)c1 | 63.0 | - | 0 | - | - | -
COc1cccc(C(=O)N[C@H](C(=O)N2CCC[C@H]2C(=O)NCCc2ccccc2Cl)c2ccccc2)c1 | 0 | - | - | - | - | -
CCOC(=O)/C(=C/c1ccc(N2CCC(c3ccccc3)=N2)cc1)C(C)=O | - | - | 0 | - | - | -
COCCNC(=O)/C(C#N)=C/c1cc(Br)c(O)c(OC)c1 | 0 | 0 | 0 | 0 | 43 | 0
CC(C)[C@H](NS(=O)(=O)c1ccccc1)C(=O)OCC(=O)Nc1cccc(S(N)(=O)=O)c1 | 0 | 0 | 0 | 0 | 71 | 0
CCN1C=C(C(=O)OC)C(c2cccc(OC)c2OC)C(C(=O)OC)=C1 | + | 0 | 0 | 0 | 0 | 0
Cc1ccccc1Oc1nc(-c2ccccn2)nc2ccccc12 | 0 | 0 | 2.1 | 0 | 0 | 0
COc1ccc(CNC(=O)c2sc(=O)n(Cc3ccc(C)cc3)c2C)cc1OC | 54.8 | - | 0 | - | - | -
NS(=O)(=O)c1ccc(CCNC(=O)C2CCN(S(=O)(=O)c3cccc4cccnc34)CC2)cc1 | - | 54 | 0 | 0 | 0 | 0
CC(C)(C)c1ccc(-c2nc(O)c(CC(=O)O)s2)cc1 | - | 0 | - | 0 | 51 | 0
O=C(CSc1n[nH]c(=O)[nH]c1=O)N1CCCCCC1 | 0 | 0 | 0 | 0 | 0 | 0
Cn1nc(N)c2c(-c3ccc(Cl)cc3)c(C#N)c(N)nc21 | 0 | 0 | 0 | 0 | 0 | 0
Cc1ccc2c(CC(=O)Nc3ccc4nc(N5CCOCC5)sc4c3)coc2c1 | 0 | - | 0 | - | - | -
O=c1ccc2cc3c4c(c2o1)CCCN4CCC3 | 32 | 0 | 0 | 0 | 0 | 0
c1ccc(Cn2cc(CCOCc3ccccn3)c3ccccc32)cc1 | 0 | - | - | - | - | -
SMILES | CaV13 FRET inh | T cell modulator | aDG glyco act | proCasp3 act | GRK2 aptamer HTS | proCasp7 act
CCCCN1/C(=C/c2ccc3ccccc3[n+]2CC)Sc2ccccc21 | - | - | 8.4 | - | - | -
O=C(CCSc1ccc(Cl)cc1)c1ccco1 | 0 | 0 | 0 | 0 | 0 | 0
CC(C)(C)c1ccc(Cc2n[nH]c(=S)[nH]c2=O)cc1 | 0 | 0 | 0 | 0 | 0 | 0
CC[C@]12c3[nH]c4cc(-c5ccco5)ccc4c3CCN1C(=O)[C@@H](CC(=O)NCCc1ccccn1)C[C@@H]2C(=O)N1CCN(C(=O)c2ccco2)CC1 | 0 | - | 0 | 0 | 43.0 | 0
CCN(CC)C(=O)[C@H]1C[C@H](CC(=O)NCc2ccco2)C(=O)N2CCc3c([nH]c4cc(CCC(=O)N(C)C)ccc34)[C@]12C | 0 | - | 0 | 0 | 51.0 | 0
Cc1ccc2nc3c(cc(C(=O)NCc4ccccc4)c(=N)n3CCCn3ccnc3)c(=O)n2c1 | + | - | 0 | - | - | -
CC(C)OC(=O)CSc1nc2c(cc1C#N)CCCCC2 | 0 | 0 | 0 | 0 | 0 | 0
O=C(NC1CCCC1)[C@@H]1CCCN1C(=O)[C@H](Cc1cccnc1)NC(=O)N1CCOCC1 | 0 | - | - | - | - | -
CC(OC(=O)CSc1ccccc1)C(=O)NC1CCCCC1C (stereo not drawn) | 0 | - | 0 | - | - | -
Cc1ccc(NC(=O)COC(=O)CCc2c[nH]c3ccccc23)c(C)c1 | 0 | 0.0 | 0 | 0 | 0 | 0
CCn1nc(NC(C)=O)c2cc3cccc(C)c3nc21 | 0 | 0 | 0 | 0 | 0 | 0
COc1ccccc1N1C(=N)S/C(=C\c2ccc(-c3ccccc3C(=O)O)o2)C1=O | 0 | 0 | 0 | 0 | 44.0 | 0
COc1ccccc1CN(C)C(=O)c1ccc(S(=O)(=O)NCc2ccco2)cc1 | 0 | 0 | 0 | 0 | 44 | 0
CC(C)(C)NC(=O)CSc1nc2ccc(NC(=O)CSc3nnnn3Cc3ccccc3)cc2s1 | - | 0 | 5.7 | 0 | 0 | 0
Cn1cccc1/C=N/NC(=O)c1sc2cc(Cl)ccc2c1Cl | 42.1 | 0 | - | 0 | 0 | 0
CC[C@]12c3[nH]c4cc(-c5ccco5)ccc4c3CCN1C(=O)[C@@H](CC(=O)NCCN1CCOCC1)C[C@@H]2C(=O)N1CCN(C(=O)c2ccco2)CC1 | 0 | - | 0 | 0 | 0 | 0
O=C(CSc1ccc(Cl)cc1)c1ccco1 | - | 0 | 0 | 0 | 58.0 | 0
O=C(c1ccco1)N1CCN(C(=O)c2cc(-c3ccncc3)nc3ccc(Br)cc23)CC1 | 0 | 0 | 0 | 0 | 0 | 0
COc1cc(/C=C/c2ccc3cccc(O)c3n2)cc(Cl)c1OC | 0 | 0 | 2.5 | 0 | 0 | 0
CN(C)CCNC(=O)c1ccc(Sc2ccc(Br)cc2)c([N+](=O)[O-])c1 | 0 | 0 | 3.6 | 0 | 0 | 0
O=C1OC2(c3ccccc31)c1cc(I)c(O)c(I)c1Oc1c2cc(I)c(O)c1I | - | 0 | - | 0 | 76.0 | 0
O=C(CCC(=O)N(CC(=O)NC1CCCCC1)Cc1ccccc1)Nc1nccs1 | 0 | 0 | 0 | 0 | 0 | 0
Cn1c(/N=C(\N)c2ccccc2)nc2ccccc21 | 0 | - | 0 | - | - | -
Cc1[nH]nc2c1C(c1ccccc1)N(Cc1ccccc1)C2=O (stereo not drawn) | 0 | - | - | - | - | -
COC(=O)Nc1ccc(S(=O)(=O)N2CCN(C)CC2)cc1 | - | 0 | 0 | 0 | 0 | 0

High-throughput results: PubChem, several laboratories
